{
  "source": "paper PMC9710334",
  "about": "(BMJ Open Gastroenterology, 2022)",
  "key": {"[1]": {"tested_on": "patients with advanced PBC", "assay": "Serum liver function parameters during OP-724 administration", "format": "in vivo, human"}, "[2]": {"tested_on": "patients with advanced PBC", "assay": "Liver stiffness", "format": "in vivo, human", "in_short": "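Patients aged 20–74 years with PBC and Scheuer stage III or higher fibrosis on screening biopsy received iv OP-724 at 280 or 380 mg/m2 over 4 hours, twice weekly for 12 cycles. Liver stiffness was measured by FibroScan, and the Child-Pugh score, MELD score and Enhanced Liver Fibrosis score were determined. Prespecified change was from baseline to 12 weeks. Analysis was descriptive, mean±SD, with no statistical testing.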"}, "[3]": {"tested_on": "patients with liver cirrhosis induced by hepatitis B or C virus", "settings": "cited from earlier work"}, "[4]": {"assay": "Plasma pharmacokinetics of OP-724 and C-82 after OP-724 infusion", "format": "in vivo, human", "settings": "for OP-724 AUC0-24h / OP-724 Cmax / OP-724 Tmax / OP-724 T1/2: plasma", "in_short": "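A single iv dose of 280 or 380 mg/m2 was infused over 4 hours. Blood was drawn predose, at 30 min and 1, 2 and 4 hours after dosing, then 1, 5 and 20 hours after the infusion ended. Plasma parent and metabolite C-82 were quantified. […] Values are mean±SD.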"}, "[5]": {"tested_on": "P300/β-catenin signalling", "settings": "ref 20 23; cited from earlier work"}, "[6]": {"settings": "before and after administration"}, "[7]": {"settings": "patient P101-07, 12 weeks, baseline 5"}, "[8]": {"settings": "patient P101-08, 12 weeks, baseline 6"}, "[9]": {"settings": "OP-724 280 mg/m^2/4 hours, Max, N=6"}, "[10]": {"settings": "OP-724 280 mg/m^2/4 hours, Median, N=6"}, "[11]": {"settings": "OP-724 280 mg/m^2/4 hours, Min, N=6"}, "[12]": {"settings": "single OP-724 iv infusion 280 mg/m^2/4 hours, Mean, N=6"}, "[13]": {"settings": "single OP-724 iv infusion 380 mg/m^2/4 hours, Mean, N=1"}},
  "note": "Values joined by “and” are separate entries in the source; they are usually repeats but may differ in a detail not shown here. Equal values may be shown once. “Also recorded” adds a separate entry of the source.",
  "data": [
    {"smiles": "C[C@H]1[C@H]2N(C(=O)CN(C)N2C(=O)NCc2ccccc2)[C@@H](Cc2ccc(OP(=O)(O)O)cc2)C(=O)N1Cc1cccc2cccnc12", "note": "[OP-724]", "values": [
      {"measurement": "serum ALP and GGT levels", "setting": "[1]; 5, 9, 12 and 16 weeks vs baseline", "result": "did not show a tendency to decrease"},
      {"measurement": "patients whose abnormally high baseline total bile acid values decreased", "setting": "[1]; 12 weeks, of five patients with baseline and 12-week data", "result": "four"},
      {"measurement": "serum total bile acid level", "setting": "[1]; during OP-724 administration, no significant difference", "result": "downward trend; also recorded: tendency to decrease"},
      {"measurement": "increase in the albumin level", "setting": "[1]; this study", "result": "this tendency was not observed"},
      {"measurement": "change in mean CP score", "setting": "[2]; 12 weeks after administration", "result": "no changes"},
      {"measurement": "change in mean MELD score", "setting": "[2]; 12 weeks after administration", "result": "no changes"},
      {"measurement": "change in Enhanced Liver Fibrosis score", "setting": "[2]; [6]", "result": "no significant change"},
      {"measurement": "change in liver stiffness by FibroScan", "setting": "[2]; [6]", "result": "no significant change"},
      {"measurement": "ELF score", "setting": "[2]; patient P101-01, 12 weeks, baseline 1.2", "result": 0.9},
      {"measurement": "Child-Pugh score", "setting": "[2]; patient P101-01, 12 weeks, baseline 6", "result": 7},
      {"measurement": "FibroScan", "setting": "[2]; patient P101-01, 12 weeks, baseline 9.1", "result": 8.9, "unit": "kPa"},
      {"measurement": "MELD score", "setting": "[2]; patient P101-01, 12 weeks, baseline 15", "result": 15},
      {"measurement": "ELF score", "setting": "[2]; patient P101-02, 12 weeks, baseline 0.78", "result": 0.24},
      {"measurement": "MELD score", "setting": "[2]; patient P101-02, 12 weeks, baseline 2", "result": 2},
      {"measurement": "Child-Pugh score", "setting": "[2]; patient P101-02, 12 weeks, baseline 6", "result": 6},
      {"measurement": "FibroScan", "setting": "[2]; patient P101-02, 12 weeks, baseline 40.3", "result": 33.8, "unit": "kPa"},
      {"measurement": "ELF score", "setting": "[2]; patient P101-04, 12 weeks, baseline 2.46", "result": 3.16},
      {"measurement": "MELD score", "setting": "[2]; patient P101-04, 12 weeks, baseline 6", "result": 8},
      {"measurement": "Child-Pugh score", "setting": "[2]; patient P101-04, 12 weeks, baseline 7", "result": 7},
      {"measurement": "FibroScan", "setting": "[2]; patient P101-04, 12 weeks, baseline 26.3", "result": 23.6, "unit": "kPa"},
      {"measurement": "Child-Pugh score", "setting": "[2]; [7]", "result": 5},
      {"measurement": "MELD score", "setting": "[2]; [7]", "result": 5},
      {"measurement": "FibroScan", "setting": "[2]; patient P101-07, 12 weeks, baseline 11.6", "result": 9.2, "unit": "kPa"},
      {"measurement": "ELF score", "setting": "[2]; patient P101-07, 12 weeks, baseline −0.1", "result": "−0.07"},
      {"measurement": "ELF score", "setting": "[2]; patient P101-08, 12 weeks, baseline 0.96", "result": 1.48},
      {"measurement": "Child-Pugh score", "setting": "[2]; [8]", "result": 6},
      {"measurement": "MELD score", "setting": "[2]; [8]", "result": 6},
      {"measurement": "FibroScan", "setting": "[2]; patient P101-08, 12 weeks, baseline 22.3", "result": 36.3, "unit": "kPa"},
      {"measurement": "liver dysfunction reported as SAE", "setting": "[3]; one patient at level 3 (380 mg/m^2/4 hours), PRI-724-2101 study ref 25", "result": "severe liver dysfunction"},
      {"measurement": "harmful effects in humans", "setting": "[3]; phase 1 or 1/2a clinical trials ref 24 25", "result": "does not have harmful effects in humans"},
      {"measurement": "albumin level", "setting": "[3]; previous clinical trials ref 24 25", "result": "increase in the albumin level"},
      {"measurement": "OP-724 AUC0-24h", "setting": "[4]; [9]", "result": 9210, "unit": "ng･h/mL"},
      {"measurement": "OP-724 Cmax", "setting": "[4]; [9]", "result": 2460, "unit": "ng/mL"},
      {"measurement": "OP-724 Tmax", "setting": "[4]; [9]", "result": 4, "unit": "h"},
      {"measurement": "OP-724 AUC0-24h", "setting": "[4]; [10]", "result": 6340, "unit": "ng･h/mL"},
      {"measurement": "OP-724 Cmax", "setting": "[4]; [10]", "result": 2000, "unit": "ng/mL"},
      {"measurement": "OP-724 Tmax", "setting": "[4]; [10]", "result": 2, "unit": "h"},
      {"measurement": "OP-724 AUC0-24h", "setting": "[4]; [11]", "result": 3880, "unit": "ng･h/mL"},
      {"measurement": "OP-724 Cmax", "setting": "[4]; [11]", "result": 1080, "unit": "ng/mL"},
      {"measurement": "OP-724 Tmax", "setting": "[4]; [11]", "result": 0.5, "unit": "h"},
      {"measurement": "OP-724 T1/2", "setting": "[4]; single OP-724 iv infusion 280 mg/m^2/4 hours, Mean, N=4", "result": 0.438, "unit": "h"},
      {"measurement": "OP-724 AUC0-24h", "setting": "[4]; [12]", "result": "6420±1910 ng･h/mL and 6420 ng･h/mL"},
      {"measurement": "OP-724 Cmax", "setting": "[4]; [12]", "result": 1850, "unit": "ng/mL"},
      {"measurement": "OP-724 Tmax", "setting": "[4]; [12]", "result": 1.9, "unit": "h"},
      {"measurement": "OP-724 AUC0-24h", "setting": "[4]; [13]", "result": 10200, "unit": "ng·h/mL"},
      {"measurement": "OP-724 Cmax", "setting": "[4]; [13]", "result": 3980, "unit": "ng/mL"},
      {"measurement": "OP-724 T1/2", "setting": "[4]; [13]", "result": 0.497, "unit": "h"},
      {"measurement": "OP-724 Tmax", "setting": "[4]; [13]", "result": 1, "unit": "h"},
      {"measurement": "time after initiating administration at which plasma OP-724 reached Cmax", "setting": "[4]; single dose, all patients", "result": "0.5 to 4", "unit": "h"},
      {"measurement": "inhibition of P300/β-catenin signalling", "setting": "[5]", "result": "does not inhibit"}
    ]}
  ]
}
